Test results published in ChEMBL document CHEMBL1146767, “New highly selective inhibitors of class II fructose-1,6-bisphosphate aldolases” (Bioorg Med Chem Lett, 2004).

Legend:
Oryctolagus cuniculus [1] = species on record: Oryctolagus cuniculus; test: Selectivity (Ki rabbit /Ki B:subtilis) of inhibitors for class II versus class I FBP aldolase
[2] = In vitro binding affinity towards FBP aldolase from yeast; design: species or system Saccharomyces cerevisiae
Summary of the method: (§1)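 Yeast aldolase was partly purified after French-press cell disruption (specific activity 5.5 U/mg). DHAP from FBP cleavage was coupled to glycerophosphate dehydrogenase (300-fold excess), with NADH loss monitored at 340 nm. Buffer was 0.1 M glycylglycine, pH 7.4, with 0.01 M 2-mercaptoethanol. FBP served as substrate.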

Oryctolagus cuniculus [3] = species on record: Oryctolagus cuniculus; test: Selectivity (Ki rabbit /Ki yeast) of inhibitors for class II versus class I FBP aldolase
[4] = (§2) In vitro binding affinity towards FBP aldolase from Bacillus subtilis
Summary of the method: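 Class II aldolase from Bacillus subtilis with FBP as substrate. DHAP formed was measured at 340 nm as NADH consumption, coupled to a 300-fold excess of glycerophosphate dehydrogenase. Medium was 0.1 M glycylglycine buffer pH 7.4, without 2-mercaptoethanol.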

[5] = In vitro binding affinity towards FBP aldolase from rabbit; design: species or system Oryctolagus cuniculus
Summary of the method: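 Rabbit muscle class I aldolase, FBP substrate. Cleavage product DHAP was followed spectrophotometrically at 340 nm through NADH consumption, using a 300-fold excess of glycerophosphate dehydrogenase as coupling enzyme. Medium was 0.1 M triethanolamine–HCl pH 7.6 with 1 mM EDTA.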

[6] = In vitro binding towards FBP aldolase from rabbit; design: species or system Oryctolagus cuniculus
Summary of the method: (§3)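 Rabbit muscle class I aldolase was assayed in 0.1 M triethanolamine–HCl, pH 7.6, with 1 mM EDTA. DHAP released from FBP was measured through a coupled reaction with a 300-fold excess of glycerophosphate dehydrogenase, following NADH consumption spectrophotometrically at 340 nm.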

[7] = as §2; remark: listed apart in the source
Summary of the method: (§4)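 B. subtilis class II aldolase. FBP cleavage was followed by reducing the DHAP formed with a 300-fold excess of glycerophosphate dehydrogenase and reading NADH consumption at 340 nm. Medium was 0.1 M glycylglycine buffer, pH 7.4, without 2-mercaptoethanol. Inhibition was analysed with FBP as substrate.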

Bacillus subtilis = test: Enzymatic kinetics (Km) constant towards FBP aldolase from Bacillus subtilis; summary of the method: as §4
Saccharomyces cerevisiae = test: Enzymatic kinetics (Km) constant towards FBP aldolase from yeast; summary of the method: as §1
Oryctolagus cuniculus [8] = species on record: Oryctolagus cuniculus; test: Enzymatic kinetics (Km) constant towards FBP aldolase from rabbit; summary of the method: as §3

Ki [2] [µM]	Selectivity (Oryctolagus cuniculus [3])	Ki [6] [µM]	Ki [7] [µM]	Km (Bacillus subtilis) [µM]	Km (Saccharomyces cerevisiae) [µM]	Km (Oryctolagus cuniculus [8]) [µM]	SMILES	Selectivity (Oryctolagus cuniculus [1])	Ki [4] [µM]	Ki [5] [µM]
0.01	100	1					O=C(COP(=O)(O)O)NO [PHOSPHOGLYCOLOHYDROXAMATE]			
2.3	> 435		3.3				N/C(COP(=O)(O)O)=N/O	> 303		> 1000
				2000	450	55	O=P(O)(O)OC[C@H]1O[C@](O)(COP(=O)(O)O)[C@@H](O)[C@@H]1O			

SMILES	Ki [2] [µM]	Selectivity (Oryctolagus cuniculus [3])	Ki [6] [µM]	Ki [7] [µM]	Km (Bacillus subtilis) [µM]	Km (Saccharomyces cerevisiae) [µM]	Km (Oryctolagus cuniculus [8]) [µM]	Selectivity (Oryctolagus cuniculus [1])	Ki [4] [µM]	Ki [5] [µM]
NNC(=O)COP(=O)(O)O [PHOSPHORIC ACID MONOHYDRAZINOCARBONYLMETHYL ESTER]	0.34	1090						552	670	370
